{"source": "ChEMBL document CHEMBL1153629", "about": "“Antitumor activity of deoxypodophyllotoxin isolated from Anthriscus sylvestris: Induction of G2/M cell cycle arrest and caspase-dependent apoptosis” (2009)", "key": {"HeLa [1]": {"test_system": "HeLa", "assay": "Induction of apoptosis in human HeLa cells assessed as PARP cleavage after 24 to 48 hrs by Western blot analysis", "assay_type": "functional, cell-based", "outline": "(§1)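 HeLa cells treated with 0.5 µM for 0–48 h (sampled at 0, 3, 6, 12, 24, 48 h). Whole-cell lysates made in 20 mM HEPES pH 7.2, 1% Triton X-100, 10% glycerol, 150 mM NaCl, leupeptin, 1 mM PMSF. Lysates run on SDS–PAGE, immunoblotted with the indicated antibodies, GAPDH as loading control.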"}, "HeLa [2]": {"test_system": "HeLa", "assay": "Cell cycle arrest at G2/M phase in human HeLa cells assessed as increase in cyclin B1 expression at 0.5 uM after 3 to 24 hrs by Western blot analysis", "assay_type": "functional, cell-based", "outline": "as §1"}, "HeLa [3]": {"test_system": "HeLa", "assay": "Cell cycle arrest in human HeLa cells assessed as accumulation at G1 phase at 0.5 uM after 12 hrs using propidium iodide staining by FACS analysis", "assay_type": "functional", "outline": "(§2)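 HeLa cells grown in DMEM/FBS, 24 h to adhere, then given 0.5 µM from DMSO stock (DMSO <0.1% in medium). Harvested at 0, 12, 24 and 48 h, PBS-washed and fixed in 70% ethanol. Stained with 50 µg/ml propidium iodide plus 100 µg/ml RNase A at 37 °C in the dark for ≥3 h. Read by flow cytometry; sub-G1 fraction scored as apoptotic.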"}, "HeLa [4]": {"test_system": "HeLa", "assay": "Induction of apoptosis in human HeLa cells assessed as breakdown of nuclei by immunostaining method", "assay_type": "functional, cell-based", "outline": "(§3)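 HeLa cells exposed to 0.5 µM for 48 h. Microtubules stained with anti-α-tubulin and an Alexa Fluor 488 secondary antibody, DNA with TO-PRO-3 iodide. Fragmented nuclei scored by confocal microscopy.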"}, "HeLa [5]": {"test_system": "HeLa", "assay": "Cell cycle arrest in human HeLa cells assessed as accumulation at sub G1 phase at 0.5 uM after 12 hrs using propidium iodide staining by FACS analysis", "assay_type": "functional", "outline": "as §2"}, "HeLa [6]": {"test_system": "HeLa", "assay": "Cell cycle arrest in human HeLa cells assessed as accumulation at S phase at 0.5 uM after 48 hrs using propidium iodide staining by FACS analysis", "assay_type": "functional", "outline": "as §2"}, "HeLa [7]": {"test_system": "HeLa", "assay": "Induction of apoptosis in human HeLa cells assessed as fragmentation of chromosomal DNA by immunostaining method", "assay_type": "functional, cell-based", "outline": "as §3"}, "HeLa [8]": {"test_system": "HeLa", "assay": "Cell cycle arrest in human HeLa cells assessed as accumulation at sub G1 phase at 0.5 uM after 48 hrs using propidium iodide staining by FACS analysis", "assay_type": "functional", "outline": "as §2"}, "HeLa [9]": {"test_system": "HeLa", "assay": "Cell cycle arrest in human HeLa cells assessed as accumulation at sub G1 phase at 0.5 uM after 24 hrs using propidium iodide staining by FACS analysis", "assay_type": "functional", "outline": "as §2"}, "[10]": {"assay": "Inhibition of tubulin polymerization by turbidity assay", "outline": "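Turbidity assay: tubulin in reaction buffer with GTP at 37 °C, test agent at 0.25 and 0.50 µM, taxol 0.1 µM as positive control. A340 read every 30 s for 60 min with gentle plate agitation.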"}, "HeLa [11]": {"test_system": "HeLa", "assay": "Cell cycle arrest in human HeLa cells assessed as accumulation at G1 phase at 0.5 uM after 24 hrs using propidium iodide staining by FACS analysis", "assay_type": "functional", "outline": "as §2"}, "HeLa [12]": {"test_system": "HeLa", "assay": "Cell cycle arrest in human HeLa cells assessed as accumulation at S phase at 0.5 uM after 24 hrs using propidium iodide staining by FACS analysis", "assay_type": "functional", "outline": "as §2"}, "HeLa [13]": {"test_system": "HeLa", "assay": "Cell cycle arrest in human HeLa cells assessed as accumulation at G2 phase at 0.5 uM after 48 hrs using propidium iodide staining by FACS analysis", "assay_type": "functional", "outline": "as §2"}, "HeLa [14]": {"test_system": "HeLa", "assay": "Cell cycle arrest in human HeLa cells assessed as accumulation at G1 phase at 0.5 uM after 48 hrs using propidium iodide staining by FACS analysis", "assay_type": "functional", "outline": "as §2"}, "HeLa [15]": {"test_system": "HeLa", "assay": "Cell cycle arrest at G2/M phase in human HeLa cells assessed as decrease in cyclin A expression at 0.5 uM after 48 hrs by Western blot analysis", "assay_type": "functional, cell-based", "outline": "as §1"}, "HeLa [16]": {"test_system": "HeLa", "assay": "Cell cycle arrest in human HeLa cells assessed as accumulation at S phase at 0.5 uM after 12 hrs using propidium iodide staining by FACS analysis", "assay_type": "functional", "outline": "as §2"}, "HeLa [17]": {"test_system": "HeLa", "assay": "Cell cycle arrest in human HeLa cells assessed as accumulation at G2 phase at 0.5 uM after 24 hrs using propidium iodide staining by FACS analysis", "assay_type": "functional", "outline": "as §2"}, "HeLa [18]": {"test_system": "HeLa", "assay": "Induction of apoptosis in human HeLa cells assessed as caspase 7 cleavage at 0.5 uM", "assay_type": "functional, cell-based", "details": "TDE = time-dependent effect", "outline": "as §1"}, "HeLa [19]": {"test_system": "HeLa", "assay": "Induction of apoptosis in human HeLa cells assessed as caspase 3 cleavage at 0.5 uM", "assay_type": "functional, cell-based", "details": "TDE = time-dependent effect", "outline": "as §1"}, "HeLa [20]": {"test_system": "HeLa", "assay": "Antiproliferative activity against human HeLa cells at 0.25 uM after 24 hrs", "assay_type": "functional, cell-based", "outline": "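HeLa cells in 96-well culture, treated for 12, 24 and 48 h, done in triplicate; after treatment, incubated 24 h more at 37 °C, 5% CO2. WST-8 (Cell Counting Kit-8) added, OD read at 450 nm after 30 min. Survival expressed relative to untreated cells; two further independent experiments.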"}, "HeLa [21]": {"test_system": "HeLa", "assay": "Cell cycle arrest in human HeLa cells assessed as accumulation at G2 phase at 0.5 uM after 12 hrs using propidium iodide staining by FACS analysis", "assay_type": "functional", "outline": "as §2"}, "HeLa [22]": {"test_system": "HeLa", "assay": "Inhibition of microtubule assembly in human HeLa cells assessed as loss of stabilization of microtubule bundles by immunofluorescence staining", "assay_type": "cell-based", "outline": "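HeLa cells given 0.25 µM for 24 h alongside DMSO vehicle and 0.1 µM taxol controls. Indirect immunofluorescence with anti-α-tubulin and an Alexa Fluor 488 secondary antibody; microtubule network imaged by spectral confocal microscopy.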"}, "HeLa [23]": {"test_system": "HeLa", "assay": "Antiproliferative activity against human HeLa cells at 0.1 uM after 24 hrs", "assay_type": "functional, cell-based", "outline": "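HeLa cells grown in DMEM with FBS were seeded in 96-well plates and exposed for 12, 24 or 48 h to compound dissolved in DMSO (final DMSO under 0.1%). WST-8 (Cell Counting Kit-8) was added, and OD at 450 nm was read after 30 min. Survival was expressed as % of untreated control, in triplicate, with two further independent experiments.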"}}, "note": "Active and inactive are the calls of the source. No cut-off for these calls is given here.", "data": [{"smiles": "COc1cc([C@@H]2c3cc4c(cc3C[C@H]3COC(=O)[C@@H]32)OCO4)cc(OC)c1OC", "note": "[DESOXYPODOPHYLLOTOXIN]", "values": [{"measurement": "Activity", "setting": "HeLa [1]", "value": "Active"}, {"measurement": "Activity", "setting": "HeLa [2]", "value": "Active"}, {"measurement": "Activity", "setting": "HeLa [3]", "value": 12, "unit": "%"}, {"measurement": "Activity", "setting": "HeLa [4]", "value": "Active"}, {"measurement": "Activity", "setting": "HeLa [5]", "value": 0.2, "unit": "%"}, {"measurement": "Activity", "setting": "HeLa [6]", "value": 11, "unit": "%"}, {"measurement": "Activity", "setting": "HeLa [7]", "value": "Active"}, {"measurement": "Activity", "setting": "HeLa [8]", "value": 29.7, "unit": "%"}, {"measurement": "Activity", "setting": "HeLa [9]", "value": 4.5, "unit": "%"}, {"measurement": "Activity", "setting": "[10]", "value": "Dose-dependent effect"}, {"measurement": "Activity", "setting": "HeLa [11]", "value": 3.5, "unit": "%"}, {"measurement": "Activity", "setting": "HeLa [12]", "value": 8.6, "unit": "%"}, {"measurement": "Activity", "setting": "HeLa [13]", "value": 82.1, "unit": "%"}, {"measurement": "Activity", "setting": "HeLa [14]", "value": 6.8, "unit": "%"}, {"measurement": "Activity", "setting": "HeLa [15]", "value": "Active"}, {"measurement": "Activity", "setting": "HeLa [16]", "value": 28.9, "unit": "%"}, {"measurement": "Activity", "setting": "HeLa [17]", "value": 87.8, "unit": "%"}, {"measurement": "Activity", "setting": "HeLa [18]", "value": "tde"}, {"measurement": "Activity", "setting": "HeLa [19]", "value": "tde"}, {"measurement": "Activity", "setting": "HeLa [20]", "value": "Active"}, {"measurement": "Activity", "setting": "HeLa [21]", "value": 58.9, "unit": "%"}, {"measurement": "Activity", "setting": "HeLa [22]", "value": "inactive"}]}, {"smiles": "CC(=O)O[C@H]1C(=O)[C@@]2(C)[C@H]([C@H](OC(=O)c3ccccc3)[C@]3(O)C[C@H](OC(=O)[C@H](O)[C@@H](NC(=O)c4ccccc4)c4ccccc4)C(C)=C1C3(C)C)[C@]1(OC(C)=O)CO[C@@H]1C[C@@H]2O", "values": [{"measurement": "Activity", "setting": "[10]", "value": "inactive"}, {"measurement": "Activity", "setting": "HeLa [23]", "value": "Active"}]}]}
